Common to all, as to conditions: in vivo
For data set [1], the system named is Sus scrofa. The data set can be described thus: Plasma concentration in pig at 10 mg/kg, po. It counts as ADME, organism-based. More on the design: dose 10 mg/kg, route oral. The essentials:
(§1)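 Prodrug given orally to three pigs at 10 mg/kg body weight. Heparinized blood samples were centrifuged at 1500g for 10 min at 4 °C, stored at -80 °C and worked up by solid-phase extraction. Some samples were pretreated with β-glucuronidase/sulfatase. Benzamidine and benzamidoxime were measured in plasma by HPLC. Pharmacokinetic parameters were estimated for each pig from the plasma concentration-time curves.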

The nature of data set [2]: Tmax in po dosed pig. The class given is ADME, organism-based, Sus scrofa. The essentials:
as §1

Data set [3] in a line: Cmax in po dosed pig. The class given is ADME, organism-based, Sus scrofa. Set-up: route oral. The essentials: as §1
A short description of data set [4]: Half life in po dosed pig. It counts as ADME, organism-based, Sus scrofa. In a few lines: as §1
Data set [5] can be described thus: Mean resident time in po dosed pig. It counts as ADME, organism-based, Sus scrofa. The essentials:
as §1

Data set [6] deals with Sus scrofa. The data set can be described thus: AUC in po dosed pig. It counts as ADME, organism-based, Plasma. In a few lines: as §1
Data set [7] relates to Sus scrofa. The data set can be described thus: Volume of distribution in po dosed pig. It counts as ADME, organism-based. The essentials: as §1
For data set [8], the system named is Sus scrofa. The data set can be described thus: Clearance in po dosed pig. It counts as ADME, organism-based. The essentials: as §1
Data set [9] in a line: Oral bioavailability in pig. It counts as ADME, organism-based, Sus scrofa. The essentials:
as §1

2 compounds from ChEMBL document CHEMBL1138363, “N,N'-dihydroxyamidines: a new prodrug principle to improve the oral bioavailability of amidines” (J Med Chem, 2007) can be followed below.

In the case of `NC(=NO)c1ccccc1` [BENZAMIDOXIME], the concentration in the data set on Sus scrofa [1] worked out at 0.4 µM.
Broadly, the Tmax is the time from dosing to the highest level. As a reminder, the Cmax is the highest concentration seen after dosing. Usually half-life stands for how long it takes for the measured level to halve. A word on the MRT: it is the average time that molecules of a dose stay in the body. The AUC is the area under the concentration-time curve, a measure of exposure. The low end stands for less exposure, the high end for more exposure. What is called bioavailability is dose-corrected exposure relative to a reference, in per cent. High values mean good availability, low ones poor availability. In the case of `N=C(N)c1ccccc1` [BENZAMIDINE], the concentration in the data set with Sus scrofa [1] is 13.7 µM. The time of peak concentration (Tmax) in data set [2] was 2 h. The Cmax in data set [3] turned out to be 13.7 µM. The compound also came in with a half-life in [4] of 3.7 h. In addition, the MRT in data set [5] is 6.16 h. This compound gave an AUC in the data set on Sus scrofa [6] of 98.7 µM·h. Besides, in the data set with Sus scrofa [7], the Vd turned out to be 7.91 L/kg. Also, the CL in the data set with Sus scrofa [8] amounted to 30 mL/min/kg. The bioavailability in [9] is 91%.
